The source of these data is ChEMBL document CHEMBL4393663, “Targeting gliomas with triazene-based hybrids: Structure-activity relationship, mechanistic study and stability” (Eur J Med Chem, 2019).

Data set [1] deals with T1, Histone deacetylase (Homo sapiens) (UniProt Q13547+O15379+Q9UBN7+Q92769+Q9UQL6+Q8WUI4+Q9BY41+Q96DB2+P56524+Q9UKV0+Q969S8). As to the kind of experiment: Inhibition of HDAC in human HeLa nuclear extract assessed as enzyme residual activity at 100 uM using Boc-Lys(acetyl)-AMC as substrate and measured after 15 mins by fluorescence assay relative to control. The class given is cell-free. An outline of the steps:
(§1)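 Fluorometric HDAC activity kit with HeLa nuclear extract as enzyme source; compounds from 20 mM DMSO stock, tested in duplicate. Deacetylated substrate treated with lysine developer; fluorescence read after 15 min at ex 360/em 460 nm.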

Data set [2] is described as follows: Stability in 80% human plasma assessed as half life by HPLC analysis. The format is ADME, cell-free. Put shortly: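 Plasma pooled from 13 donors (heparin), stored at −18 °C, thawed slowly, diluted to 80% v/v with 10 mM PBS pH 7.4 at 37 °C; compound added from 10 mM acetonitrile stock; aliquots taken over time, centrifuged 12000 rpm 10 min, supernatant analyzed by HPLC for half-life; duplicate or triplicate runs.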

Data set [3] has as its target T1, Histone deacetylase (Homo sapiens). As to the kind of experiment: Inhibition of HDAC in human HeLa nuclear extract assessed as enzyme residual activity at 25 uM using Boc-Lys(acetyl)-AMC as substrate and measured after 15 mins by fluorescence assay relative to control. The class given is cell-free. An outline of the steps:
as §1

The nature of data set [4]: Induction of alkylation in 5'-GGGAGA-3' single stranded DNA (unknown origin) at ssDNA to compound concentration ratio of 1:3 to 1:250M incubated for 7 days by ESI-MS analysis. An outline of the steps: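 Single-stranded oligonucleotide incubated with the compound in 10 mM ammonium bicarbonate buffer, pH 8.3, at 37 °C. Aliquots were taken at intervals and extracted three times with ethyl acetate, then centrifuged. The aqueous phase was analysed by flow-injection ESI(−) HRMS in 50:50 water/acetonitrile with 0.1% formic acid. Run in triplicate.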

Data set [5] can be described thus: Stability of the compound in PBS buffer at pH 7.4 assessed as half life by HPLC analysis. The format is physicochemical.
The subject of data set [6] is GL261. As to the kind of experiment: Cytotoxicity against mouse GL261 cells assessed as reduction in cell viability incubated for 48 hrs by MTS assay. The format is functional, cell-based. To be noted: GL261, 48 h. (In general: Tetrazolium dyes change colour on reduction, which living cells bring about.)
The test system of data set [7] is GL261. As to the kind of experiment: Induction of apoptosis in mouse GL261 cells assessed as reduction in cell viability at 10 uM incubated for 48 hrs by annexinV-PE/7-AAD staining based flow cytometric analysis. The class given is functional. Put shortly: (§2)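 GL261 cells exposed 48 h; trypsinized adherent cells combined with medium cells, pelleted, resuspended in PBS/1% BSA, stained with annexin V-PE/7-AAD; flow cytometry gating viable (both negative), early apoptotic (annexin+/7-AAD−), late apoptotic/dead (both positive); two readings per sample; three independent experiments in duplicate.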
Background: Flow cytometry measures light scatter and fluorescence of single cells or particles in a stream.

Data set [8] deals with GL261. As to the kind of experiment: Induction of apoptosis in mouse GL261 cells assessed as increase in early apoptotic cells at 10 uM incubated for 48 hrs by annexinV-PE/7-AAD staining based flow cytometric analysis. The class given is functional, cell-based. Put shortly:
as §2

The test system of data set [9] is SH-SY5Y. As to the kind of experiment: Induction of apoptosis in human SH-SY5Y cells assessed as increase in early apoptotic cells at 10 uM incubated for 48 hrs by annexinV-PE/7-AAD staining based flow cytometric analysis. The class given is functional, cell-based. An outline of the steps: (§3)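 SH-SY5Y cells grown on poly-D-lysine/laminin, differentiated 7 days with 10 µM retinoic acid, then exposed 48 h. Adherent plus floating cells pooled, resuspended in PBS/1% BSA, stained annexin V-PE/7-AAD and counted by flow cytometry into viable, early apoptotic, late apoptotic/necrotic; two readings per sample; three independent experiments in duplicate.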

Data set [10] deals with SH-SY5Y. As to the kind of experiment: Induction of apoptosis in human SH-SY5Y cells assessed as reduction in cell viability at 10 uM incubated for 48 hrs by annexinV-PE/7-AAD staining based flow cytometric analysis. The class given is functional. An outline of the steps: as §3
Data set [11] has as its system SH-SY5Y. As to the kind of experiment: Induction of apoptosis in human SH-SY5Y cells assessed as increase in late necrotic cells at 10 uM incubated for 48 hrs by annexinV-PE/7-AAD staining based flow cytometric analysis. The format is functional, cell-based. An outline of the steps: as §3
In data set [12] the test system is GL261. As to the kind of experiment: Induction of morphological changes in mouse GL261 cells assessed as increase in cell circularity at 10 uM incubated for 48 hrs by Hoechst 33258 staining based fluorescence microscopic analysis. The class given is functional. Put shortly:
(§4)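 After 48 h exposure, GL261 cells on coverslips fixed in 4% paraformaldehyde, permeabilized (0.1% Triton X-100), blocked 30 min, stained with Alexa Fluor-594 phalloidin and Hoechst 33258; ten random fields at 630×; circularity (4π·area/perimeter²) and aspect ratio traced manually on ≥120 cells per condition; three independent experiments.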

Data set [13] has as its system GL261. As to the kind of experiment: Induction of morphological changes in mouse GL261 cells assessed as decrease in cell aspect ratio at 10 uM incubated for 48 hrs by Hoechst 33258 staining based fluorescence microscopic analysis. The format is functional. An outline of the steps:
as §4

Data set [14] has as its system GL261. As to the kind of experiment: Antiinvasive activity in mouse GL261 cells assessed as reduction in cell migration at 10 uM preincubated for 48 hrs and measured after 6 hrs by giemsa staining based Boyden chamber assay. The class given is functional.
The target in data set [15] is T1, Histone deacetylase (Homo sapiens). As to the kind of experiment: Inhibition of HDAC in human HeLa nuclear extract assessed as enzyme residual activity at 6.25 uM using Boc-Lys(acetyl)-AMC as substrate and measured after 15 mins by fluorescence assay relative to control. The format is cell-free. An outline of the steps: as §1
Data set [16] can be described thus: Stability of compound in PBS buffer at pH 7.4 at 10^-5 M measured 5 min for 60 mins in presence of N-acetylcysteine by UV-Vis spectrophotometric analysis. The class given is physicochemical. As to conditions: pH 7.4, 1 h, 10 µM.
Data set [17] in a line: Stability of the compound in PBS buffer at pH 7.4 at 10^-5 M measured 5 min for 60 mins in presence of glutathione by UV-Vis spectrophotometric analysis. The format is physicochemical. As to conditions: pH 7.4, 1 h, 10 µM.
The nature of data set [18]: Octanol-phosphate buffered saline distribution coefficient, log D of compound at pH 7.4 at 1 mg shake for 30 mins and measured after 48 hrs by HPLC analysis. The class given is physicochemical.

The source made the active and inactive calls. The calls are words filed in the database; no cut-off is given here.

As a reminder, the half-life is how long it takes for the measured level to halve. In general, IC50 refers to the concentration needed to halve the response being measured. As a reminder, the logD is the decadic logarithm of the distribution of all forms, ionised or not, between an organic phase and buffer at a given pH. Low values mean lower lipophilicity, high ones higher lipophilicity. Consider `CCCC(CCC)C(=O)N(C)/N=N/c1ccc(C#N)cc1`, for which the Activity in [1] came out at 94.6%; in data set [3], 98%; in [15], 99.1%. The half-life in data set [2] and in [5] was above 40 h in each case. Also, in data set [4], the result was inactive. Besides, the IC50 in the data set with GL261 [6] was above 100 µM. The outcome with GL261 [7], in the data set on GL261 [8], in the data set with SH-SY5Y [9], in the data set with SH-SY5Y [10], in the data set with SH-SY5Y [11] and in the data set on GL261 [12] was Active. For the same compound, the result in the data set with GL261 [13] and with GL261 [14] was Active. Further, the Stability result in data set [16] and in data set [17] was “Stable” in each case. The compound further showed a log distribution coefficient (logD) at 30 min in data set [18] of 4.84.
